Laboratory results: ChEMBL document CHEMBL2331489, “Novel cinnoline-based inhibitors of LRRK2 kinase activity” (Bioorg Med Chem Lett, 2013)
Calls of active or inactive are those of the source. No cut-off for these calls is given here.

Key:
[1] = target: Tyrosine-protein kinase SYK (Homo sapiens) (UniProt P43405); assay: Inhibition of SYK (unknown origin) at 10 uM relative to control
[2] = target: Leucine-rich repeat serine/threonine-protein kinase 2 (Homo sapiens, UniProt Q5S007); assay: Inhibition of wild type GST-tagged LRRK2 (970 to 2527 amino acid residues) (unknown origin) assessed as inhibition of biotinylated-LRRKtide phosphorylation by HTRF assay in presence of ATP
Sequence of Leucine-rich repeat serine/threonine-protein kinase 2 (Homo sapiens, UniProt Q5S007) (Q5S007 whole entry, the tested form may be a part): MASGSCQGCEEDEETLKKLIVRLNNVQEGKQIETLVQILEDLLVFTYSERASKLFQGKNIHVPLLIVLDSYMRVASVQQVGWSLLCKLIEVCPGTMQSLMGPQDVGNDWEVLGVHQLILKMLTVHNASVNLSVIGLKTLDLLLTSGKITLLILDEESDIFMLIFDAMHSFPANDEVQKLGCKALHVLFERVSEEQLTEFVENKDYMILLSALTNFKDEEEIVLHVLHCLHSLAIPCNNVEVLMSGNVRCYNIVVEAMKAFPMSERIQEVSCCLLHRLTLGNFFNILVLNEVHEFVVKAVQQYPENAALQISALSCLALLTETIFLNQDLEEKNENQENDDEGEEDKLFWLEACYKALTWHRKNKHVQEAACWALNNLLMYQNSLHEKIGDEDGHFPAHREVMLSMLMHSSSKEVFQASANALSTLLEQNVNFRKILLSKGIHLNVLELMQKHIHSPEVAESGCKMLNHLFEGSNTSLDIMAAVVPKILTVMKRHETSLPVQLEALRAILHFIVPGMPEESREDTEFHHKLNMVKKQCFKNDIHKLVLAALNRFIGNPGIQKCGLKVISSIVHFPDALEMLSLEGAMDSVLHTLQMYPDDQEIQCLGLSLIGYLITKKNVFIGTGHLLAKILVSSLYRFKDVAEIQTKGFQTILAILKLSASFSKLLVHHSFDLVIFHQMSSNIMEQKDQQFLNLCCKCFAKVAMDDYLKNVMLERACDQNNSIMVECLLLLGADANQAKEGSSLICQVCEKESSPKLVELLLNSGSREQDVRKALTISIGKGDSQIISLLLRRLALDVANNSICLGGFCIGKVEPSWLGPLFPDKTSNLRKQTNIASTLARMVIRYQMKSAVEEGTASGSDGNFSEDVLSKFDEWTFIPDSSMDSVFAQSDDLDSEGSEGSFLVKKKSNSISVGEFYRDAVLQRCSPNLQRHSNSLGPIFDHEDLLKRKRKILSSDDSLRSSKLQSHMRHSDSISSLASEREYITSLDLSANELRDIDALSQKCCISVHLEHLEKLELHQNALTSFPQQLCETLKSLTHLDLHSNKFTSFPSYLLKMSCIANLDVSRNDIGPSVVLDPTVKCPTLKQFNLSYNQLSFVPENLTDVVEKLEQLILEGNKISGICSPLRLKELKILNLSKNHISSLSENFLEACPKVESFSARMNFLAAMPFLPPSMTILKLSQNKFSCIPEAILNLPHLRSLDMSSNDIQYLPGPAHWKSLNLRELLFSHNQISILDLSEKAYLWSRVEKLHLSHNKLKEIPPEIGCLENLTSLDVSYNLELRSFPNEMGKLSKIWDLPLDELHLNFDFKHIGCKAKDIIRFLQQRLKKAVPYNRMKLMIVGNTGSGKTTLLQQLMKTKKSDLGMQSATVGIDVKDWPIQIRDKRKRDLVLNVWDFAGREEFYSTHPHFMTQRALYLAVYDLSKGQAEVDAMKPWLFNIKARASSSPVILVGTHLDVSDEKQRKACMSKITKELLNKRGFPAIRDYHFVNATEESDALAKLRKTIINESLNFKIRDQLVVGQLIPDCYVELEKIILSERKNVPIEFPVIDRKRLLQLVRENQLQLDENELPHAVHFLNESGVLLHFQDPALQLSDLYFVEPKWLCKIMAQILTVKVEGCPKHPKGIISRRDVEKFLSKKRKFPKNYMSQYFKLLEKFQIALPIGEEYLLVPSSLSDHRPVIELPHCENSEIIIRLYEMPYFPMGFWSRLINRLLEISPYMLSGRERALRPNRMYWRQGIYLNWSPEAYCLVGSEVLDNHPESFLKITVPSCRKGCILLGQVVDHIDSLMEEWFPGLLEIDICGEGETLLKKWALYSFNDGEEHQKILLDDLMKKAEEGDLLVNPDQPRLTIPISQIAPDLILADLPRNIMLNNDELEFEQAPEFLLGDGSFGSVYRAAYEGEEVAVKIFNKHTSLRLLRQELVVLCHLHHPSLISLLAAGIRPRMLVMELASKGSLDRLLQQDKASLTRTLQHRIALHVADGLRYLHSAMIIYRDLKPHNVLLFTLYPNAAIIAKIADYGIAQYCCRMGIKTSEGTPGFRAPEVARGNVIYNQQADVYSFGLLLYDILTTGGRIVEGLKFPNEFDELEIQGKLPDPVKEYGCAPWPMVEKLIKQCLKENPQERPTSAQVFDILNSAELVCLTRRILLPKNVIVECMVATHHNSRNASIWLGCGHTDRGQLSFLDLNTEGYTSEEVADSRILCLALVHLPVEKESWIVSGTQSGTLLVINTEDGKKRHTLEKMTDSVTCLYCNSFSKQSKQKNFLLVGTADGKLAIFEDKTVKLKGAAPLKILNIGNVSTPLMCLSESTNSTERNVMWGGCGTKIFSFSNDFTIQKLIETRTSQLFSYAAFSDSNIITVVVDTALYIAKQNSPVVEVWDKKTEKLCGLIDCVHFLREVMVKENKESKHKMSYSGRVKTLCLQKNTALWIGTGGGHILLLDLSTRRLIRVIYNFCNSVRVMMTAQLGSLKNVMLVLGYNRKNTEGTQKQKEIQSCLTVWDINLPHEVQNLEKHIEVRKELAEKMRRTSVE

Brain = assay: Drug uptake in Mdr1(a/b) knock out and P-gp competent FVB mouse brain at 1 mg/kg, iv at 5 mins; format: ADME, organism-based; design: dose 1 mg/kg, route intravenous; conditions: in vivo
Outline: (§1)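 FVB mice, both Mdr1a/b (-/-) and P-gp-competent wild-type, were given a single 1 mg/kg IV dose. Brain and plasma concentrations were measured 5 min after dosing. Brain uptake was expressed as the brain-to-plasma concentration ratio (Kp). In vivo P-gp efflux was assessed by comparing the knockout and wild-type strains.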

[3] = target: Platelet-derived growth factor receptor alpha (Homo sapiens, UniProt P16234); assay: Inhibition of PDGFRalpha (unknown origin) by TR-FRET assay in presence of ATP
Sequence of Platelet-derived growth factor receptor alpha (P16234 whole entry): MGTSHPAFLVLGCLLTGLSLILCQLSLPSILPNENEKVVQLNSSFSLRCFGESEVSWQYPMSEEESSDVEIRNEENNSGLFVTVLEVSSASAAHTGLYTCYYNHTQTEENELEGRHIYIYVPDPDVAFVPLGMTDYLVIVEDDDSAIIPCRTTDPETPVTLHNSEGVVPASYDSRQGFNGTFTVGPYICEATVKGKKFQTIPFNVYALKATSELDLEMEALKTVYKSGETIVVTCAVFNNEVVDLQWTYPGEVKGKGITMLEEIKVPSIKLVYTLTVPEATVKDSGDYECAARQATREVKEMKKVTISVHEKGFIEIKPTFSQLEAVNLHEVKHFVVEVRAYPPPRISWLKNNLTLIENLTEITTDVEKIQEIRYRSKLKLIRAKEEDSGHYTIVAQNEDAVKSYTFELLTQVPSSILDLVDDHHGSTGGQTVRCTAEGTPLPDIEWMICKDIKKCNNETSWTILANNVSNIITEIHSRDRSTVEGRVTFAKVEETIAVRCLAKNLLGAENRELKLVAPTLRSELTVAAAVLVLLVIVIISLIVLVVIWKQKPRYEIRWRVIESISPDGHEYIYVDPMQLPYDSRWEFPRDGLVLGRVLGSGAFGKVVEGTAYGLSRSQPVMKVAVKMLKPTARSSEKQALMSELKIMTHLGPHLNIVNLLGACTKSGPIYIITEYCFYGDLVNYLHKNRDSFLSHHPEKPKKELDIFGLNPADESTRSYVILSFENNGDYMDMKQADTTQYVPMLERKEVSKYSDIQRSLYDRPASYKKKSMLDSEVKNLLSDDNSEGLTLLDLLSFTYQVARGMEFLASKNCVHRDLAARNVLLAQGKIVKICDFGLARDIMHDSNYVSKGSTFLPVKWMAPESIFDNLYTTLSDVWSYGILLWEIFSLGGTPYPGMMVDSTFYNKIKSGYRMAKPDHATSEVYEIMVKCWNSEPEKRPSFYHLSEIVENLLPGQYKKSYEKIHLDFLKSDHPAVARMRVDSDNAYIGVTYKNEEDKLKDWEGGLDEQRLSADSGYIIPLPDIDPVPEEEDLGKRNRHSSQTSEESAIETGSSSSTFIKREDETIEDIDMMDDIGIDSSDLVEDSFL

[4] = target: Macrophage colony-stimulating factor 1 receptor (Homo sapiens, UniProt P07333); assay: Inhibition of CSF1R (unknown origin) by TR-FRET assay in presence of ATP
Sequence of Macrophage colony-stimulating factor 1 receptor (P07333 whole entry): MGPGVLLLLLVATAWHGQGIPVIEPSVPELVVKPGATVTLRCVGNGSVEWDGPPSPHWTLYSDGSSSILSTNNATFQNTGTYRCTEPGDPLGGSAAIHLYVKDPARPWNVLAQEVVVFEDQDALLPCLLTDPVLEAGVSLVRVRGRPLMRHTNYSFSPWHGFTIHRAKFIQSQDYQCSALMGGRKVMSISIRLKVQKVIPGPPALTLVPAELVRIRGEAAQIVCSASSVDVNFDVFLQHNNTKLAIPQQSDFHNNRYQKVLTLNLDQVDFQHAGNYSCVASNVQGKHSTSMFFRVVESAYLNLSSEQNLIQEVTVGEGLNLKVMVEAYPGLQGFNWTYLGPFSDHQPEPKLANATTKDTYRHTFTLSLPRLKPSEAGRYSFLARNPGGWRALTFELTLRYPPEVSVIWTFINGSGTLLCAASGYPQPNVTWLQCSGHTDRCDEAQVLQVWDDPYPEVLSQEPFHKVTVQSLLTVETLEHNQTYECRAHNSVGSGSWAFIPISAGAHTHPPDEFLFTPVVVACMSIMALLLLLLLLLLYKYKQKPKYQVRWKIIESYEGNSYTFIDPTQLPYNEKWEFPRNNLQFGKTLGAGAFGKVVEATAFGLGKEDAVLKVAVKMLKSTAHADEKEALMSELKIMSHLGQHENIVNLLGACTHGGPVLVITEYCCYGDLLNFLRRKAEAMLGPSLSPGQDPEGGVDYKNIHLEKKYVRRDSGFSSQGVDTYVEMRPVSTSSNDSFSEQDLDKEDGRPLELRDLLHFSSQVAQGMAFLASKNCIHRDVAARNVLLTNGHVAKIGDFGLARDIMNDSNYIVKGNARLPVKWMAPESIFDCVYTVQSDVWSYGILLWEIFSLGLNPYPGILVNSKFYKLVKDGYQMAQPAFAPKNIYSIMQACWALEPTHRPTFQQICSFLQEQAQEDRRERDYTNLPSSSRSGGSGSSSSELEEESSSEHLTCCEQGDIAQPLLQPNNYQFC

[5] = target: ATP-dependent translocase ABCB1 (Homo sapiens, UniProt P08183); assay: Inhibition of MDR1 (unknown origin) transfected in MDCK cells; format: cell-based
Mus musculus = assay: Inhibition of P-gp in Mdr1(a/b) knock out and P-gp competent FVB mouse at 1 mg/kg, iv; format: functional, organism-based; design: dose 1 mg/kg; outline: as §1
[6] = Ratio of drug level in brain to plasma in Mdr1(a/b) knock out and P-gp competent FVB mouse at 1 mg/kg, iv at 5 mins; format: ADME, organism-based; design: dose 1 mg/kg, route intravenous; conditions: read-out: BPR; outline: as §1
[7] = target: T1, Leucine-rich repeat serine/threonine-protein kinase 2 (Homo sapiens, UniProt Q5S007, G2019S); assay: Inhibition of GST-tagged LRRK2 G2019S mutant (970 to 2527 amino acid residues) (unknown origin) assessed as inhibition of biotinylated-LRRKtide phosphorylation by HTRF assay in presence of ATP
T1 sequence (Q5S007 whole entry G2019S, the tested form may be a part): as the sequence (Q5S007 whole entry, the tested form may be a part) above, with G2019S counted along it

[8] = target: T1, Leucine-rich repeat serine/threonine-protein kinase 2; assay: Inhibition of LRRK2 G2019S mutant (unknown origin) transfected in HEK293 cells assessed as inhibition of S935 phosphorylation; format: cell-based

SMILES	inhibition [1]	IC50 [2]	Drug uptake (Brain)	IC50 [3]	IC50 [4]	inhibition (INH) [5]	inhibition (Mus musculus)	Kp at 5 min [6]	IC50 [7]	EC50 [8]
CC(C)Nc1c(C(N)=O)cnc2cc(-c3ccc(S(C)(=O)=O)cc3)ccc12	72%	35 nM	–	–	–	–	–	–	–	–
CS(=O)(=O)c1ccc(-c2ccc3c(NC4CCC4)c(C(N)=O)nnc3c2)cc1	79%	–	Active	127 nM	< 40 nM	Active	Active	0.76	19 nM	–
CC(C)Nc1c(C(N)=O)nnc2cc(-c3ccncc3)ccc12	94%	–	–	–	–	–	–	–	–	–
C[C@@H](Nc1c(C(N)=O)nnc2cc(-c3ccc(S(C)(=O)=O)cc3)ccc12)C1CC1	55%	1 nM	–	22 nM	17 nM	–	–	–	7 nM	70 nM
CC(C)Nc1c(C(N)=O)nnc2ccc(-c3cn[nH]c3)cc12	97%	1 nM	–	–	–	–	–	–	5 nM	109 nM
CC(C)Nc1c(C(N)=O)nnc2ccc(-c3ccncc3)cc12	79%	–	–	–	–	–	–	–	66 nM	–
CC(C)Nc1c(C(N)=O)nnc2cc(N3CCOCC3)ccc12	81%	9 nM	Active	22 nM	54 nM	Active	Active	11.4	12 nM	–
